Assay [1] deals with T1, Pituitary adenylate cyclase-activating polypeptide type I receptor (Homo sapiens, UniProt P41586). As to the kind of experiment: Displacement of [125I]Ac-PACAP27 from human recombinant PAC1 receptor expressed in CHO cells by gamma- counter. The class given is cell-based. For orientation: Displacement assays read how much labelled ligand stays bound in the presence of the test substance.
Target sequence in this assay (P41586 whole entry): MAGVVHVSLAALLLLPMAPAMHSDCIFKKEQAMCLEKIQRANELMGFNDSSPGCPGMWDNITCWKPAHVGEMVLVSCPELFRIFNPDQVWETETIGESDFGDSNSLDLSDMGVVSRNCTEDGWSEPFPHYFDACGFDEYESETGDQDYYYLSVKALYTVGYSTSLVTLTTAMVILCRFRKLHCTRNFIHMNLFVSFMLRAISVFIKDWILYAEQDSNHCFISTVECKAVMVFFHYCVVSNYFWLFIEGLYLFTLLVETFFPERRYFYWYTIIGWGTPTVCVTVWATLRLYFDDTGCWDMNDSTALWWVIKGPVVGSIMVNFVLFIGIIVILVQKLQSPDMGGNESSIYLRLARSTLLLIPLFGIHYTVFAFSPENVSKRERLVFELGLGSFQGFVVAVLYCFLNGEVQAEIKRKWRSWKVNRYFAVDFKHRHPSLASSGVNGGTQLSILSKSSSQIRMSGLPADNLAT

Assay [2] deals with T1, Pituitary adenylate cyclase-activating polypeptide type I receptor. As to the kind of experiment: Agonist activity at human recombinant PAC1 receptor expressed in CHO cells assessed as PACAP38-induced calcium mobilization by FLIPR assay relative to PACAP38. Format: functional, cell-based. In a few lines:
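CHO cells stably expressing recombinant human PAC1, plated 24 h before assay, loaded with fluo-4 AM for 60 min at 37 °C in the dark, then rinsed into HBSS for 15 min at 37 °C. Peptide was added 18 s into a 150 s read (ex 480/em 525 nm), at final concentrations of 1 × 10-12 to 1 × 10^-5 M. Response was normalised to 1 × 10^-5 M PACAP38 on each plate. EC50 and efficacy came from nonlinear regression; 4-10 independent assays in duplicate.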
Target sequence in this assay (P41586 21-468 limits assumed): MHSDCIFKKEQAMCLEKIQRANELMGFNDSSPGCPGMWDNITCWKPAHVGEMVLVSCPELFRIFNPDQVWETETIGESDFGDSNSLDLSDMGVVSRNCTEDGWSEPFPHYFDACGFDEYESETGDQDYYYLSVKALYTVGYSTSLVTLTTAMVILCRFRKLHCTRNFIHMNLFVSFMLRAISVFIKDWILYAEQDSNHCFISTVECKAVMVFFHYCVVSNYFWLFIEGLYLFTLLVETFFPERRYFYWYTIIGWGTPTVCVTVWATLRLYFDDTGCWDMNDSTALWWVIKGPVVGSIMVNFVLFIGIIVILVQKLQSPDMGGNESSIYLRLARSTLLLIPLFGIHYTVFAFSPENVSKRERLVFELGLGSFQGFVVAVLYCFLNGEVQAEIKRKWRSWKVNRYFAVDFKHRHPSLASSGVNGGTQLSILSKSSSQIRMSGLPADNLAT

Assay [3] shares this target. As to the kind of experiment: Agonist activity at human recombinant PAC1 receptor expressed in CHO cells assessed as PACAP38-induced calcium mobilization by FLIPR assay. The class given is functional, cell-based. An outline of the steps:
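CHO cells stably expressing recombinant human PAC1, plated 24 h before assay, loaded with fluo-4 AM for 60 min at 37 °C in the dark, then rinsed into HBSS for 15 min at 37 °C. EC50 and efficacy came from nonlinear regression; 4-10 independent assays in duplicate.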
Target sequence in this assay (P41586 whole entry): as the sequence (P41586 whole entry) above

Where a SMILES comes first, the peptide text is derived from it.

On to `CC[C@H](C)[C@H](NC(=O)CNC(=O)[C@H](CC(=O)O)NC(=O)[C@@H](CO)NC(=O)[C@@H](N)Cc1cnc[nH]1)C(=O)N[C@@H](Cc1ccccc1)C(=O)N[C@H](C(=O)N[C@@H](CC(=O)O)C(=O)N[C@@H](CO)C(=O)N[C@@H](Cc1ccc(O)cc1)C(=O)N[C@@H](CO)C(=O)N[C@@H](CCCNC(=N)N)C(=O)N[C@@H](Cc1ccc(O)cc1)C(=O)N[C@@H](CCCNC(=N)N)C(=O)N[C@@H](CCCCN)C(=O)N[C@@H](CCC(N)=O)C(=O)N[C@@H](CCSC)C(=O)N[C@@H](C)C(=O)N[C@H](C(=O)N[C@@H](CCCCN)C(=O)N[C@@H](CCCCN)C(=O)N[C@@H](Cc1ccc(O)cc1)C(=O)N[C@@H](CC(C)C)C(=O)N[C@@H](C)C(=O)N[C@@H](C)C(=O)N[C@H](C(=O)N[C@@H](CC(C)C)C(=O)NCC(=O)N[C@@H](CCCCN)C(=O)N[C@@H](CCCNC(=N)N)C(=O)N[C@@H](Cc1ccc(O)cc1)C(=O)N[C@@H](CCCCN)C(=O)N[C@@H](CCC(N)=O)C(=O)N[C@@H](CCCNC(=N)N)C(=O)N[C@H](C(=O)N[C@@H](CCCCN)C(=O)N[C@@H](CC(N)=O)C(=O)N[C@@H](CCCCN)C(N)=O)C(C)C)C(C)C)C(C)C)[C@@H](C)O`, for which the IC50 in assay [1] is 6.6 nM. Further, the Emax in assay [2] was determined as 90.5%. In assay [3], the EC50 came to 4.1 nM.

Regarding `CC[C@H](C)[C@H](NC(=O)CNC(=O)[C@H](CC(=O)O)NC(=O)[C@H](CO)NC(=O)[C@@H](N)Cc1cnc[nH]1)C(=O)N[C@@H](Cc1ccccc1)C(=O)N[C@@H](C)C(=O)N[C@@H](CC(=O)O)C(=O)N[C@@H](CO)C(=O)N[C@@H](Cc1ccc(O)cc1)C(=O)N[C@@H](CO)C(=O)N[C@@H](CCCNC(=N)N)C(=O)N[C@@H](Cc1ccc(O)cc1)C(=O)N[C@@H](CCCNC(=N)N)C(=O)N[C@@H](CCCCN)C(=O)N[C@@H](CCC(N)=O)C(=O)N[C@@H](CCSC)C(=O)N[C@@H](C)C(=O)N[C@H](C(=O)N[C@@H](CCCCN)C(=O)N[C@@H](CCCCN)C(=O)N[C@@H](Cc1ccc(O)cc1)C(=O)N[C@@H](CC(C)C)C(=O)N[C@@H](C)C(=O)N[C@@H](C)C(=O)N[C@H](C(=O)N[C@@H](CC(C)C)C(N)=O)C(C)C)C(C)C`, the IC50 in assay [1] was 10.8 nM. Moreover, the Emax in assay [2] worked out at 112%. Further, the EC50 in assay [3] was 8.75 nM.

With `CC[C@H](C)[C@H](NC(=O)CNC(=O)[C@@H](CC(=O)O)NC(=O)[C@H](CO)NC(=O)[C@@H](N)Cc1cnc[nH]1)C(=O)N[C@@H](Cc1ccccc1)C(=O)N[C@H](C(=O)N[C@@H](CC(=O)O)C(=O)N[C@@H](CO)C(=O)N[C@@H](Cc1ccc(O)cc1)C(=O)N[C@@H](CO)C(=O)N[C@@H](CCCNC(=N)N)C(=O)N[C@@H](Cc1ccc(O)cc1)C(=O)N[C@@H](CCCNC(=N)N)C(=O)N[C@@H](CCCCN)C(=O)N[C@@H](CCC(N)=O)C(=O)N[C@@H](CCSC)C(=O)N[C@@H](C)C(=O)N[C@H](C(=O)N[C@@H](CCCCN)C(=O)N[C@@H](CCCCN)C(=O)N[C@@H](Cc1ccc(O)cc1)C(=O)N[C@@H](CC(C)C)C(=O)N[C@@H](C)C(=O)N[C@@H](C)C(=O)N[C@H](C(=O)N[C@@H](CC(C)C)C(=O)NCC(=O)N[C@@H](CCCCN)C(=O)N[C@@H](CCCNC(=N)N)C(=O)N[C@@H](Cc1ccc(O)cc1)C(=O)N[C@@H](CCCCN)C(=O)N[C@@H](CCC(N)=O)C(=O)N[C@@H](CCCNC(=N)N)C(=O)N[C@H](C(=O)N[C@@H](CCCCN)C(=O)N[C@@H](CC(N)=O)C(=O)N[C@@H](CCCCN)C(N)=O)C(C)C)C(C)C)C(C)C)[C@@H](C)O`, in assay [1], the IC50 was 7.2 nM. In addition, the Emax in assay [2] worked out at 98.6%. The EC50 in assay [3] came out at 7.6 nM.

`CC[C@H](C)[C@H](NC(=O)[C@H](C)NC(=O)[C@H](CC(=O)O)NC(=O)[C@H](CO)NC(=O)[C@@H](N)Cc1cnc[nH]1)C(=O)N[C@@H](Cc1ccccc1)C(=O)N[C@H](C(=O)N[C@@H](CC(=O)O)C(=O)N[C@@H](CO)C(=O)N[C@@H](Cc1ccc(O)cc1)C(=O)N[C@@H](CO)C(=O)N[C@@H](CCCNC(=N)N)C(=O)N[C@@H](Cc1ccc(O)cc1)C(=O)N[C@@H](CCCNC(=N)N)C(=O)N[C@@H](CCCCN)C(=O)N[C@@H](CCC(N)=O)C(=O)N[C@@H](CCSC)C(=O)N[C@@H](C)C(=O)N[C@H](C(=O)N[C@@H](CCCCN)C(=O)N[C@@H](CCCCN)C(=O)N[C@@H](Cc1ccc(O)cc1)C(=O)N[C@@H](CC(C)C)C(=O)N[C@@H](C)C(=O)N[C@@H](C)C(=O)N[C@H](C(=O)N[C@@H](CC(C)C)C(=O)NCC(=O)N[C@@H](CCCCN)C(=O)N[C@@H](CCCNC(=N)N)C(=O)N[C@@H](Cc1ccc(O)cc1)C(=O)N[C@@H](CCCCN)C(=O)N[C@@H](CCC(N)=O)C(=O)N[C@@H](CCCNC(=N)N)C(=O)N[C@H](C(=O)N[C@@H](CCCCN)C(=O)N[C@@H](CC(N)=O)C(=O)N[C@@H](CCCCN)C(N)=O)C(C)C)C(C)C)C(C)C)[C@@H](C)O` (H-HSDAIFTDSYSRYRKQMAVKKYLAAVLGKRYKQRVKNK-NH2): the IC50 in assay [1] is 9.84 nM. In addition, the Emax in assay [2] was determined as 90.2%. Further, in assay [3], the EC50 was determined as 7.4 nM.

With `CC[C@H](C)[C@H](NC(=O)CNC(=O)[C@H](CC(N)=O)NC(=O)[C@H](CO)NC(=O)[C@@H](N)Cc1cnc[nH]1)C(=O)N[C@@H](Cc1ccccc1)C(=O)N[C@H](C(=O)N[C@@H](CC(=O)O)C(=O)N[C@@H](CO)C(=O)N[C@@H](Cc1ccc(O)cc1)C(=O)N[C@@H](CO)C(=O)N[C@@H](CCCNC(=N)N)C(=O)N[C@@H](Cc1ccc(O)cc1)C(=O)N[C@@H](CCCNC(=N)N)C(=O)N[C@@H](CCCCN)C(=O)N[C@@H](CCC(N)=O)C(=O)N[C@@H](CCSC)C(=O)N[C@@H](C)C(=O)N[C@H](C(=O)N[C@@H](CCCCN)C(=O)N[C@@H](CCCCN)C(=O)N[C@@H](Cc1ccc(O)cc1)C(=O)N[C@@H](CC(C)C)C(=O)N[C@@H](C)C(=O)N[C@@H](C)C(=O)N[C@H](C(=O)N[C@@H](CC(C)C)C(N)=O)C(C)C)C(C)C)[C@@H](C)O`, the IC50 in assay [1] stood at 284 nM. In addition, the Emax in assay [2] is 91.2%. Moreover, in assay [3], the EC50 was found to be 140 nM.

As for `CC[C@H](C)[C@H](NC(=O)CNC(=O)[C@H](C)NC(=O)[C@H](CO)NC(=O)[C@@H](N)Cc1cnc[nH]1)C(=O)N[C@@H](Cc1ccccc1)C(=O)N[C@H](C(=O)N[C@@H](CC(=O)O)C(=O)N[C@@H](CO)C(=O)N[C@@H](Cc1ccc(O)cc1)C(=O)N[C@@H](CO)C(=O)N[C@@H](CCCNC(=N)N)C(=O)N[C@@H](Cc1ccc(O)cc1)C(=O)N[C@@H](CCCNC(=N)N)C(=O)N[C@@H](CCCCN)C(=O)N[C@@H](CCC(N)=O)C(=O)N[C@@H](CCSC)C(=O)N[C@@H](C)C(=O)N[C@H](C(=O)N[C@@H](CCCCN)C(=O)N[C@@H](CCCCN)C(=O)N[C@@H](Cc1ccc(O)cc1)C(=O)N[C@@H](CC(C)C)C(=O)N[C@@H](C)C(=O)N[C@@H](C)C(=O)N[C@H](C(=O)N[C@@H](CC(C)C)C(=O)NCC(=O)N[C@@H](CCCCN)C(=O)N[C@@H](CCCNC(=N)N)C(=O)N[C@@H](Cc1ccc(O)cc1)C(=O)N[C@@H](CCCCN)C(=O)N[C@@H](CCC(N)=O)C(=O)N[C@@H](CCCNC(=N)N)C(=O)N[C@H](C(=O)N[C@@H](CCCCN)C(=O)N[C@@H](CC(N)=O)C(=O)N[C@@H](CCCCN)C(N)=O)C(C)C)C(C)C)C(C)C)[C@@H](C)O` (H-HSAGIFTDSYSRYRKQMAVKKYLAAVLGKRYKQRVKNK-NH2), the IC50 in assay [1] is 97.2 nM. Also, in assay [2], the Emax worked out at 64.1%. For the same compound, the EC50 in assay [3] was 10000 nM.

In the case of `CC[C@H](C)[C@H](NC(=O)CNC(=O)[C@H](CCC(=O)O)NC(=O)[C@H](CO)NC(=O)[C@@H](N)Cc1cnc[nH]1)C(=O)N[C@@H](Cc1ccccc1)C(=O)N[C@H](C(=O)N[C@@H](CC(=O)O)C(=O)N[C@@H](CO)C(=O)N[C@@H](Cc1ccc(O)cc1)C(=O)N[C@@H](CO)C(=O)N[C@@H](CCCNC(=N)N)C(=O)N[C@@H](Cc1ccc(O)cc1)C(=O)N[C@@H](CCCNC(=N)N)C(=O)N[C@@H](CCCCN)C(=O)N[C@@H](CCC(N)=O)C(=O)N[C@@H](CCSC)C(=O)N[C@@H](C)C(=O)N[C@H](C(=O)N[C@@H](CCCCN)C(=O)N[C@@H](CCCCN)C(=O)N[C@@H](Cc1ccc(O)cc1)C(=O)N[C@@H](CC(C)C)C(=O)N[C@@H](C)C(=O)N[C@@H](C)C(=O)N[C@H](C(=O)N[C@@H](CC(C)C)C(=O)NCC(=O)N[C@@H](CCCCN)C(=O)N[C@@H](CCCNC(=N)N)C(=O)N[C@@H](Cc1ccc(O)cc1)C(=O)N[C@@H](CCCCN)C(=O)N[C@@H](CCC(N)=O)C(=O)N[C@@H](CCCNC(=N)N)C(=O)N[C@H](C(=O)N[C@@H](CCCCN)C(=O)N[C@@H](CC(N)=O)C(=O)N[C@@H](CCCCN)C(N)=O)C(C)C)C(C)C)C(C)C)[C@@H](C)O` (H-HSEGIFTDSYSRYRKQMAVKKYLAAVLGKRYKQRVKNK-NH2), in assay [1], the IC50 was 7 nM. Besides, in assay [2], the Emax amounted to 87.6%. Further, the EC50 in assay [3] turned out to be 1.5 nM.

As for `CC[C@H](C)[C@H](NC(=O)CNC(=O)[C@H](CC(=O)O)NC(=O)[C@H](CO)NC(=O)[C@@H](N)Cc1cnc[nH]1)C(=O)N[C@H](Cc1ccccc1)C(=O)N[C@H](C(=O)N[C@@H](CC(=O)O)C(=O)N[C@@H](CO)C(=O)N[C@@H](Cc1ccc(O)cc1)C(=O)N[C@@H](CO)C(=O)N[C@@H](CCCNC(=N)N)C(=O)N[C@@H](Cc1ccc(O)cc1)C(=O)N[C@@H](CCCNC(=N)N)C(=O)N[C@@H](CCCCN)C(=O)N[C@@H](CCC(N)=O)C(=O)N[C@@H](CCSC)C(=O)N[C@@H](C)C(=O)N[C@H](C(=O)N[C@@H](CCCCN)C(=O)N[C@@H](CCCCN)C(=O)N[C@@H](Cc1ccc(O)cc1)C(=O)N[C@@H](CC(C)C)C(=O)N[C@@H](C)C(=O)N[C@@H](C)C(=O)N[C@H](C(=O)N[C@@H](CC(C)C)C(=O)NCC(=O)N[C@@H](CCCCN)C(=O)N[C@@H](CCCNC(=N)N)C(=O)N[C@@H](Cc1ccc(O)cc1)C(=O)N[C@@H](CCCCN)C(=O)N[C@@H](CCC(N)=O)C(=O)N[C@@H](CCCNC(=N)N)C(=O)N[C@H](C(=O)N[C@@H](CCCCN)C(=O)N[C@@H](CC(N)=O)C(=O)N[C@@H](CCCCN)C(N)=O)C(C)C)C(C)C)C(C)C)[C@@H](C)O`, the concentration for half-maximal inhibition (IC50) in assay [1] worked out at 951 nM. Further, the Emax in assay [2] stood at 93.2%. The EC50 in assay [3] worked out at 1840 nM.

The IC50 is the midpoint of a concentration-inhibition curve. As usually defined, the Emax is the greatest response seen or fitted, relative to the assay's reference. As a reminder, the EC50 is the concentration at which the effect is half-maximal.
